Test results from ChEMBL document CHEMBL4433207, “Novel Isoxazole Derivatives with Potent FXR Agonistic Activity Prevent Acetaminophen-Induced Liver Injury” (ACS Med Chem Lett, 2019).
Converted amounts (≈) assume the structure as drawn. The source made the active and inactive calls. The calls are words filed in the database; no cut-off is given here.

Columns and labels:
[1] = Aqueous solubility of compound in phosphate buffer at pH 7.4//MeOH after 24 hrs by LC-MS/MS method; assay type: physicochemical
[2] = Half life in rat liver microsomes at 1 uM up to 40 mins by LC-MS/MS method
[3] = Intrinsic clearance in rat liver microsomes at 1 uM up to 40 mins by LC-MS/MS method; settings: read-out: CLH
[4] = Metabolic stability in rat liver microsomes assessed as compound remaining at 1 uM up to 40 mins by LC-MS/MS method relative to control
[5] = molecular target: T1, G-protein coupled bile acid receptor 1 (Homo sapiens) (UniProt Q8TDU6); test: Agonist activity at human GPBAR1 expressed in HEK293T cells at 10 uM after 18 hrs by cAMP response element driven luciferase reporter gene assay; assay type: functional, cell-based
T1 sequence (whole entry): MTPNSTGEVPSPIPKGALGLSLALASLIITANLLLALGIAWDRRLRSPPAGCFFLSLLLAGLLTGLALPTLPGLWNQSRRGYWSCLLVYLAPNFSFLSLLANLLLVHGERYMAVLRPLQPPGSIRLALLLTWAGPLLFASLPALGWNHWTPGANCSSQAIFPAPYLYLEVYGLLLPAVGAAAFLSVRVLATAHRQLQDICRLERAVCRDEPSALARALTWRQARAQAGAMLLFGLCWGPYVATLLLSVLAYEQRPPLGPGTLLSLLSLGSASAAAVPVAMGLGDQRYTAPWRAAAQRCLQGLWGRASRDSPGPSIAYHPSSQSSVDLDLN

Mus musculus [6] = test: Hepatoprotective activity against APAP-induced acute liver injury in C57BL/6N mouse assessed as reduction in plasma ALT levels at 30 mg/kg, po administered 45 mins after APAP challenge; assay type: functional, organism-based
In short: (§1)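 C57Bl6 mice given a single 500 mg/kg APAP dose, with test agent at 30 mg/kg; surviving mice sacrificed 24 h later, blood and liver collected. Endpoints: serum AST/ALT, liver H&E histology, hepatic Ugt1a1/Ugt2b1/Sult1a1 mRNA, hepatic GSH, SOD activity and MDA, and plasma APAP, APAP-glucuronide and APAP-sulfate by LC–MS/MS. Mean ± SEM, 5–8 animals per group.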

Mus musculus [7] = test: Hepatoprotective activity against APAP-induced acute liver injury in C57BL/6N mouse assessed as reduction in plasma AST levels at 30 mg/kg, po administered 45 mins after APAP challenge; assay type: functional, organism-based; in short: as §1
[8] = molecular target: T2, Peroxisome proliferator-activated receptor gamma (Homo sapiens) (UniProt P37231); test: Transactivation of Gal4-fused PPARgamma LBD (unknown origin) expressed in HepG2 cells at 10 uM after 18 hrs by dual-glo luciferase assay; assay type: cell-based
T2 sequence (whole entry): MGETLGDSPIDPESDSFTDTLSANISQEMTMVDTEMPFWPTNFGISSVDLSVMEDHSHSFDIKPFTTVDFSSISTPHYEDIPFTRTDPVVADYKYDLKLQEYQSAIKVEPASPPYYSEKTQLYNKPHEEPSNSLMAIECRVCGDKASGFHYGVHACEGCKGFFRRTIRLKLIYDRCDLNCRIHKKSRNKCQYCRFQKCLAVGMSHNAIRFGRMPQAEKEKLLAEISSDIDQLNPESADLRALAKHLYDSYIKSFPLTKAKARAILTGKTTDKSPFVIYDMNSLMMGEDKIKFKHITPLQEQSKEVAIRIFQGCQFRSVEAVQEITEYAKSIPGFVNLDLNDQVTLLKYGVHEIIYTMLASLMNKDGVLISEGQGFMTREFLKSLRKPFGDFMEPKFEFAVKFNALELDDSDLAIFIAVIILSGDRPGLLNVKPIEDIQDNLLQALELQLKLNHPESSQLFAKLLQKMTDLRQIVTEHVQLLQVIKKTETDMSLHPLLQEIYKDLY

[9] = molecular target: T3, Oxysterols receptor LXR-alpha (Homo sapiens) (UniProt Q13133); test: Transactivation of Gal4-fused LXRalpha LBD (unknown origin) expressed in HepG2 cells at 10 uM after 18 hrs by dual-glo luciferase assay; assay type: cell-based
T3 sequence (whole entry): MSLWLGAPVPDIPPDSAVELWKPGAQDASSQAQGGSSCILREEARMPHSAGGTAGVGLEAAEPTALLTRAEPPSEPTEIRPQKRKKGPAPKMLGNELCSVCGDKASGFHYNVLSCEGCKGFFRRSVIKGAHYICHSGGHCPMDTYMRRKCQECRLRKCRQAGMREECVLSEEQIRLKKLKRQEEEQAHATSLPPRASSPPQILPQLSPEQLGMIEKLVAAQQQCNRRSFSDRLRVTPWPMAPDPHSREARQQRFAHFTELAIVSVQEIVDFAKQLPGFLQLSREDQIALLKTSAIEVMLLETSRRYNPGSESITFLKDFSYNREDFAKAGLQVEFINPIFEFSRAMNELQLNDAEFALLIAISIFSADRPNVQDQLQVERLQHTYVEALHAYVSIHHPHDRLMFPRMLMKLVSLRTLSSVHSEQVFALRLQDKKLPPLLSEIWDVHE

[10] = molecular target: T4, Oxysterols receptor LXR-beta (Homo sapiens) (UniProt P55055); test: Transactivation of Gal4-fused LXRbeta LBD (unknown origin) expressed in HepG2 cells at 10 uM after 18 hrs by dual-glo luciferase assay; assay type: cell-based
T4 sequence (whole entry): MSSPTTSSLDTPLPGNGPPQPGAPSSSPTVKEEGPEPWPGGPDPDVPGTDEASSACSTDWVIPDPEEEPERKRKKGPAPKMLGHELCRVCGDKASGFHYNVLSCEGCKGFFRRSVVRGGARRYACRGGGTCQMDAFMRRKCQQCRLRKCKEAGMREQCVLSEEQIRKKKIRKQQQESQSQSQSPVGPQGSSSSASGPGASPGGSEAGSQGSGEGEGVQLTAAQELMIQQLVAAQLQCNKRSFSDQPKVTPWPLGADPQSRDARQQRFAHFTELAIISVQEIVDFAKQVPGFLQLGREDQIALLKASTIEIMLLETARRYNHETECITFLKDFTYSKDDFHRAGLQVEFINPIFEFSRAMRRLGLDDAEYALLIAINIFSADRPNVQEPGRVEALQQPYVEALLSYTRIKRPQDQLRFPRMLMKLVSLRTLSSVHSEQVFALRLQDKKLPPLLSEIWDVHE

Mus musculus [11] = test: Hepatoprotective activity against APAP-induced acute liver injury in C57BL/6N mouse assessed as reduction in liver necrosis at 30 mg/kg, po administered 45 mins after APAP challenge by H and E staining based microscopic method; assay type: functional, organism-based; in short: as §1
Mus musculus [12] = test: Hepatoprotective activity against APAP-induced acute liver injury in C57BL/6N mouse assessed as increase in SOD levels at 30 mg/kg, po administered 45 mins after APAP challenge; assay type: functional, organism-based; in short: as §1
Mus musculus [13] = test: Hepatoprotective activity against APAP-induced acute liver injury in C57BL/6N mouse assessed as increase in GSH levels at 30 mg/kg, po administered 45 mins after APAP challenge; assay type: functional, organism-based; in short: as §1
Mus musculus [14] = test: Hepatoprotective activity against APAP-induced acute liver injury in C57BL/6N mouse assessed as increase in APAP metabolism by measuring increase in APAP-glucuronide level at 30 mg/kg, po administered 45 min after APAP challenge by LC-MS/MS analysis; assay type: functional, organism-based; in short: as §1
Mus musculus [15] = test: Hepatoprotective activity against APAP-induced acute liver injury in C57BL/6N mouse assessed as APAP plasma concentration at 30 mg/kg, po administered 45 min after APAP challenge by LC-MS/MS analysis (reference value: 1000 nM); assay type: functional, organism-based; in short: as §1
Mus musculus [16] = test: In-vivo agonist activity at FXR in C57BL/6N N mouse assessed as upregulation of BSEP mRNA level at 10 mg/kg, ip dosed daily […] for 3 days by RT-PCR analysis; assay type: functional, organism-based
In short: (§2)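 Mice dosed 10 mg/kg daily for 3 days, by gavage or i.p. Total liver RNA analysed by quantitative real-time PCR for SHP or BSEP mRNA, normalized to GAPDH mRNA; mean ± SEM of four mice per group.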

Mus musculus [17] = test: In-vivo agonist activity at FXR in C57BL/6N N mouse assessed as upregulation of BSEP mRNA level at 10 mg/kg, po dosed daily via gavage for 3 days by RT-PCR analysis; assay type: functional, organism-based; in short: as §2
Mus musculus [18] = test: In-vivo agonist activity at FXR in C57BL/6N N mouse assessed as upregulation of SHP mRNA level at 10 mg/kg, ip dosed daily […] for 3 days by RT-PCR analysis; assay type: functional, organism-based; in short: as §2
Mus musculus [19] = test: Hepatoprotective activity against APAP-induced acute liver injury in C57BL/6N mouse assessed as upregulation of UGT2B1 mRNA levels at 30 mg/kg, po administered 45 mins after APAP challenge; assay type: functional, organism-based; in short: as §1
Mus musculus [20] = test: In-vivo agonist activity at FXR in C57BL/6N N mouse assessed as upregulation of SHP mRNA level at 10 mg/kg, po dosed daily via gavage for 3 days by RT-PCR analysis; assay type: functional, organism-based; in short: as §2
Mus musculus [21] = test: Hepatoprotective activity against APAP-induced acute liver injury in C57BL/6N mouse assessed as increase in APAP metabolism by measuring increase in APAP-sulfate level at 30 mg/kg, po administered 45 min after APAP challenge by LC-MS/MS analysis; assay type: functional, organism-based; in short: as §1
Mus musculus [22] = test: Hepatoprotective activity against APAP-induced acute liver injury in C57BL/6N mouse assessed as upregulation of SULT1A1 mRNA levels at 30 mg/kg, po administered 45 mins after APAP challenge; assay type: functional, organism-based; in short: as §1
Mus musculus [23] = test: Hepatoprotective activity against APAP-induced acute liver injury in C57BL/6N mouse assessed as reduction in lipid peroxidation by measuring MDA levels at 30 mg/kg, po administered 45 mins after APAP challenge; assay type: functional, organism-based; in short: as §1
Mus musculus [24] = test: Hepatoprotective activity against APAP-induced acute liver injury in C57BL/6N mouse assessed as upregulation of UGT1A1 mRNA levels at 30 mg/kg, po administered 45 mins after APAP challenge; assay type: functional, organism-based; in short: as §1

CC[C@H]1[C@@H](O)[C@@H]2[C@H](CC[C@]3(C)[C@@H]([C@H](C)CCC(=O)O)CC[C@@H]23)[C@@]2(C)CC[C@@H](O)C[C@@H]12 [OBETICHOLIC ACID]
solubility at 24 h [1]: > 200 µM
half-life at 1 µM [2]: 21 min
microsomal CLint at 1 µM [3]: 109 µL/min/mg
remaining at 40 min, 1 µM [4]: 27%

CC(C)c1onc(-c2c(Cl)cccc2Cl)c1COc1ccc(COc2cccc(C#N)c2)cc1
Activity [5]: inactive

CC(C)c1onc(-c2c(Cl)cccc2Cl)c1COc1cccc(C#N)c1
Activity [5]: inactive

CC(C)c1onc(-c2c(Cl)cccc2Cl)c1COc1cccc(CO)c1
Activity [5]: inactive

CC(C)c1onc(-c2c(Cl)cccc2Cl)c1COc1ccc(COc2ccc(CO)cc2)cc1
Activity [5]: inactive

CC(C)c1onc(-c2c(Cl)cccc2Cl)c1COc1ccccc1
Activity [5]: inactive

CC(C)c1onc(-c2c(Cl)cccc2Cl)c1COc1ccc(S(C)(=O)=O)cc1
Activity [5]: inactive

CC(C)c1onc(-c2c(Cl)cccc2Cl)c1COc1ccc(C(=O)O)cc1
Activity [5]: inactive

CC(C)c1onc(-c2c(Cl)cccc2Cl)c1COc1ccc(C#N)cc1
Activity [5]: inactive

COC(=O)c1cccc(OCc2ccc(OCc3c(-c4c(Cl)cccc4Cl)noc3C(C)C)cc2)c1
Activity [5]: inactive

COC(=O)c1cccc(OCc2c(-c3c(Cl)cccc3Cl)noc2C(C)C)c1
Activity [5]: inactive

CC(C)c1onc(-c2c(Cl)cccc2Cl)c1COc1ccc(COc2cccc(CO)c2)cc1
Activity [5]: inactive

CC(C)c1onc(-c2c(Cl)cccc2Cl)c1COc1ccc(-c2cccc(CO)c2)cc1
Activity [5]: inactive

CC(C)c1onc(-c2c(Cl)cccc2Cl)c1COc1cccc(C(=O)O)c1
Activity [5]: inactive

CC(C)c1onc(-c2c(Cl)cccc2Cl)c1COc1ccc(CO)cc1
Activity [5]: inactive

COC(=O)c1cccc(-c2ccc(OCc3c(-c4c(Cl)cccc4Cl)noc3C(C)C)cc2)c1
Activity [5]: inactive

CC(C)c1onc(-c2c(Cl)cccc2Cl)c1COc1ccc(/C=C/c2cccc(C(=O)O)c2)c(Cl)c1
solubility at 24 h [1]: 152 µM (≈ 82.5 µg/mL)
Activity (Mus musculus [6]): Active
half-life at 1 µM [2]: 41 min
Activity (Mus musculus [7]): Active
microsomal CLint at 1 µM [3]: 56 µL/min/mg
remaining at 40 min, 1 µM [4]: 48%

COC(=O)c1ccc(OCc2c(-c3c(Cl)cccc3Cl)noc2C(C)C)cc1
Activity [5]: inactive

CC(C)c1onc(-c2c(Cl)cccc2Cl)c1COc1ccc(COc2cccc(C(=O)O)c2)cc1
Activity [5]: inactive
Activity [8]: inactive
Activity [9]: inactive
Activity [10]: inactive

CC(C)c1onc(-c2c(Cl)cccc2Cl)c1COc1ccc(COc2ccc(C(=O)O)cc2)cc1
Activity (Mus musculus [11]): Active
Activity [5]: inactive
Activity (Mus musculus [12]): Active
Activity (Mus musculus [6]): Active
Activity (Mus musculus [13]): Active
Activity (Mus musculus [14]): Active
Cp (Mus musculus [15]): 615 nM
Activity (Mus musculus [16]): Active
Activity (Mus musculus [7]): Active
Activity (Mus musculus [17]): Active
Activity (Mus musculus [18]): Active
Activity [8]: inactive
Activity (Mus musculus [19]): Active
Activity (Mus musculus [20]): Active
Activity [9]: inactive
Activity (Mus musculus [21]): Active
Activity (Mus musculus [22]): Active
Activity [10]: inactive
Activity (Mus musculus [23]): Active
Activity (Mus musculus [24]): Active

CC(C)c1onc(-c2c(Cl)cccc2Cl)c1COc1ccc(COc2ccc(C#N)cc2)cc1
Activity [5]: inactive

COC(=O)c1ccc(OCc2ccc(OCc3c(-c4c(Cl)cccc4Cl)noc3C(C)C)cc2)cc1
Activity [5]: inactive

CC(C)c1onc(-c2c(Cl)cccc2Cl)c1COc1ccc(-c2cccc(C(=O)O)c2)cc1
Activity [5]: inactive
